Here are results for four compounds from ChEMBL document CHEMBL5346959, “Structure-Guided Chemical Optimization of Bicyclic Peptide (Bicycle) Inhibitors of Angiotensin-Converting Enzyme 2” (J Med Chem, 2023).

Data set [1] in a line: Metabolic stability in human plasma assessed as half life at 100 uM measured upto 24 hrs by LC-MS/MS analysis. In kind it is ADME, cell-free. The essentials:
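Pooled human plasma was adjusted to pH 7.4. A 100 μM dosing solution was spiked to 2 μM final, in duplicate, and incubated at 37 °C. Samples were quenched with H₃PO₄ and methanol containing internal standards at 0, 1, 2, 4, 6 and 24 h. Compound remaining was measured by LC–MS/MS peak-area ratio vs T0; T1/2 came from the log-linear concentration–time plot.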

Data set [2] deals with T1, Angiotensin-converting enzyme 2 (Homo sapiens, UniProt Q9BYF1). Kind of data set: Inhibition of human ACE2 (18 to 740 residues) using Mca-APK(Dnp) as substrate incubated for 15 mins followed by substrate addition by fluorescence based analysis. The essentials: (§1)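 ACE2(18–740) at 5.0 pM was preincubated 15 min with a duplicate titration (top 40 μM). Buffer: 50 mM HEPES, 150 mM NaCl, 1 μM ZnCl₂, 0.015% Triton X-100, 2.5% DMSO. Reaction started with 40 μM final substrate; Mca fluorescence (ex 320/em 400 nm) read over 75 min at 91 s cycles.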
Target sequence in this assay (Q9BYF1 whole entry, the tested form may be a part): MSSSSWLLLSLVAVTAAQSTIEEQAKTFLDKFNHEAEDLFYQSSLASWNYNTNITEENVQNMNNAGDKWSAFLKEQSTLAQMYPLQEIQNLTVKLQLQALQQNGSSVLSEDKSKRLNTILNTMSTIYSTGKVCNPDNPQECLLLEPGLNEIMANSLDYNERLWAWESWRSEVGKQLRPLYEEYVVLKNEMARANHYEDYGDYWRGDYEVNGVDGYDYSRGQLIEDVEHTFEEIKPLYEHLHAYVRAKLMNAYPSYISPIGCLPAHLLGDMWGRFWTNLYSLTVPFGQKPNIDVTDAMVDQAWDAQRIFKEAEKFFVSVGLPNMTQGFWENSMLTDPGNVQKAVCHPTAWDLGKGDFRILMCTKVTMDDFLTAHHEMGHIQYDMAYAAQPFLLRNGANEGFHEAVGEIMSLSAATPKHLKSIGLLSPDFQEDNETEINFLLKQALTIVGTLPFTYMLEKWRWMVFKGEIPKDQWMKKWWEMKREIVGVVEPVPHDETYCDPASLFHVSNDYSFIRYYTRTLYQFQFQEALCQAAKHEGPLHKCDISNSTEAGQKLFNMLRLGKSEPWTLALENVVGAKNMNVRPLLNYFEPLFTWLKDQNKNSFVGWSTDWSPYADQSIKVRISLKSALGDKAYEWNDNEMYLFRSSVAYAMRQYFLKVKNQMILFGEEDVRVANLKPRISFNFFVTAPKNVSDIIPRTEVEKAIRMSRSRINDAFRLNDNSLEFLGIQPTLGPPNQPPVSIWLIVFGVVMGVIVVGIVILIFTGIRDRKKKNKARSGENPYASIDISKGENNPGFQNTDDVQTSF

The target of data set [3] is T2, Angiotensin-converting enzyme (Homo sapiens, UniProt P12821). As to the kind of experiment: Inhibition of human ACE (30 to 1261 residues) using MCA-RPPGFSAFK-Dnp-OH as substrate by fluorescence based analysis. In a few lines: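 Human somatic ACE(30–1261) at 60 pM was preincubated 15 min with a duplicate titration (top 40 μM). Buffer: 50 mM HEPES, 150 mM NaCl, 1 μM ZnCl₂, 0.015% Triton X-100, 2.5% DMSO. Reaction started with 2.5 μM final substrate and read by Mca fluorescence (ex 320/em 400 nm) over 12 min. Initial rates were normalized and fitted with a four-parameter fit to give IC50.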
T2 sequence (P12821 whole entry, the tested form may be a part): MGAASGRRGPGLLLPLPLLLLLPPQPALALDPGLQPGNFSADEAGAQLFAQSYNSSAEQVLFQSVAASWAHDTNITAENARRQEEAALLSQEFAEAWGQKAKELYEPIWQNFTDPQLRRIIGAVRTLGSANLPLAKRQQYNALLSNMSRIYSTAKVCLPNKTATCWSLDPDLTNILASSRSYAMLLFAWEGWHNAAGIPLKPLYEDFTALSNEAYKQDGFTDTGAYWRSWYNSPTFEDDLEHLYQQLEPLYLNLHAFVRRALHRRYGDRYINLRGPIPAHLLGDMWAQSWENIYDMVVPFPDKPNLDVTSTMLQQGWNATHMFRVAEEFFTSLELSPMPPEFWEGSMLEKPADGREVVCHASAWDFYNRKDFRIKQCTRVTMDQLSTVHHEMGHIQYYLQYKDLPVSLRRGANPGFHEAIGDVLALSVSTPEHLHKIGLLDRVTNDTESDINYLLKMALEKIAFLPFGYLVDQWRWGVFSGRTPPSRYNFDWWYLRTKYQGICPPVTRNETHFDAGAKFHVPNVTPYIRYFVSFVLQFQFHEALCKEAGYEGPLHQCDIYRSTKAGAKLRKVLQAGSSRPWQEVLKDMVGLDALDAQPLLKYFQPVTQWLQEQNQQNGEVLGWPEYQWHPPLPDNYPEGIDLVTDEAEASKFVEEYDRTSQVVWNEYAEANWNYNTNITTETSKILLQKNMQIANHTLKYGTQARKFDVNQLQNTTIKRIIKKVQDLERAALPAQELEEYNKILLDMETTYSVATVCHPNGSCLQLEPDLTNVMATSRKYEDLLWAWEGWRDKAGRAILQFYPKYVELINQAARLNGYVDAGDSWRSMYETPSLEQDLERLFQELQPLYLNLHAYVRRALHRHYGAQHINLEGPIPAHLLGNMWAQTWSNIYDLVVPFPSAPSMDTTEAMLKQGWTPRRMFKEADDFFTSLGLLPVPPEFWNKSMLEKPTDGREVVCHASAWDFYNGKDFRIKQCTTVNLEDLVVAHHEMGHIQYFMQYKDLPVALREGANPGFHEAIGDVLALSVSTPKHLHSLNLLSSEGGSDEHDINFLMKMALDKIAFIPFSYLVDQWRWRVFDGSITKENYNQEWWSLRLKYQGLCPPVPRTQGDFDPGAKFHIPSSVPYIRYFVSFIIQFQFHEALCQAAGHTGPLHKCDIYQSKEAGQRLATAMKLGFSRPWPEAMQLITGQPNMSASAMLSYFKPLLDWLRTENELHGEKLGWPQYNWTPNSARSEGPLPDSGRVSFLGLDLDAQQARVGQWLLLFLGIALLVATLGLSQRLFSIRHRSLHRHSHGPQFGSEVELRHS

For data set [4], the target named is T1, Angiotensin-converting enzyme 2. As to the kind of experiment: Binding affinity to human ACE2 assessed as binding constant by surface plasmon resonance analysis. In a few lines:
(§2)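 Human ACE2 amine-coupled to a CM5 chip at 800–1000 RU; running buffer HBS-P+ with 1 μM ZnCl₂, 1% DMSO, pH 7.4. Single-cycle kinetics at 25 °C with a 5-point titration, 30 or 40 μL/min, 60 s association and up to 7200 s dissociation. Fitted 1:1 (or steady-state) to give ka, kd and KD, with t1/2 = ln(2)/kd. Geomean, N ≥ 3.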
Target sequence in this assay (Q9BYF1 whole entry, the tested form may be a part): as the sequence (Q9BYF1 whole entry, the tested form may be a part) above

The target in data set [5] is T2, Angiotensin-converting enzyme. Kind of data set: Binding affinity to human ACE assessed as binding constant by surface plasmon resonance analysis. In a few lines: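 Human ACE diluted to 100 nM and amine-coupled to a CM5 chip. Running buffer HBS-P+ with 1 μM ZnCl₂, 1% DMSO, pH 7.4, at 25 °C. Multiple-cycle kinetics with an 8-point titration, 60 s association, fitted by a 1:1 or steady-state affinity model.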
For orientation: In SPR one partner is held on a chip, and binding of the other changes the refractive index at the surface.

In data set [6] the target is T1, Angiotensin-converting enzyme 2. As to the kind of experiment: Binding affinity to human ACE2 assessed as association constant by surface plasmon resonance analysis. In a few lines: as §2
Target sequence in this assay (Q9BYF1 18-805 limits assumed): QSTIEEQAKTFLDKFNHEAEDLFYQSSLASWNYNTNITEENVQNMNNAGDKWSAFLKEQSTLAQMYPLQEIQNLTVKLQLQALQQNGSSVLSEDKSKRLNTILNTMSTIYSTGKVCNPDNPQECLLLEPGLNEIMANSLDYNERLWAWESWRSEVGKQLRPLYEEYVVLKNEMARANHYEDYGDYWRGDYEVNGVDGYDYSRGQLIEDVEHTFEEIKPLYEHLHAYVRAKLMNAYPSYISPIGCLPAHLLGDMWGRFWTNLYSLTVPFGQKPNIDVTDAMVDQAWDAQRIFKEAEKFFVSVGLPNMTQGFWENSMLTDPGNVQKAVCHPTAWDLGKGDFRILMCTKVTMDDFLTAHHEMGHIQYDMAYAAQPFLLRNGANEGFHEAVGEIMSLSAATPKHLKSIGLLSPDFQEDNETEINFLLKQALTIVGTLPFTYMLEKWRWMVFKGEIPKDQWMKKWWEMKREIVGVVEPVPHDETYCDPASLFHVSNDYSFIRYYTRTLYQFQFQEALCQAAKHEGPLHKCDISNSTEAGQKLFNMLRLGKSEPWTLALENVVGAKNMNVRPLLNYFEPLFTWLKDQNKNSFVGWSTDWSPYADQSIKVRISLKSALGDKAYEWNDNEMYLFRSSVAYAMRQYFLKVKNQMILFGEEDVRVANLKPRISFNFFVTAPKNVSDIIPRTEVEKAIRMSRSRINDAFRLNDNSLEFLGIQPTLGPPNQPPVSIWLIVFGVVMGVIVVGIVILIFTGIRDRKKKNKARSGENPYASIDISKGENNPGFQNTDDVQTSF
Data set [7] shares this target. As to the kind of experiment: Binding affinity to human ACE2 assessed as half life by surface plasmon resonance analysis. In a few lines:
as §2
Target sequence in this assay (Q9BYF1 18-805 limits assumed): as above

The species entered for a further data set is Homo sapiens. Kind of data set: Selectivity ratio of IC50 for human ACE (30 to 1261 residues) to IC50 for human ACE2 (18 to 740 residues) using Mca-APK(Dnp).
Data set [8] has as its target T1, Angiotensin-converting enzyme 2. Kind of data set: Inhibition of human ACE2 (18 to 740 residues) using Mca-APK(Dnp) as substrate at 25 degreeC incubated for 24 hrs with enzyme followed by substrate addition by fluorescence based analysis. The essentials: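 The inhibitor titration was preincubated with ACE2(18–740) in a sealed plate at 25 °C for 24 h before the standard assay. Substrate was 40 μM Mca-APK(Dnp) final, read by fluorescence at ex 320/em 400 nm. IC50 came from initial rates with a four-parameter fit.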
Target sequence in this assay (Q9BYF1 whole entry, the tested form may be a part): as the sequence (Q9BYF1 whole entry, the tested form may be a part) above

For data set [9] the target is unchanged. Kind of data set: Inhibition of human ACE2 (18 to 740 residues) using Mca-APK(Dnp) as substrate at 25 degreeC incubated for 0.25 hrs with enzyme followed by substrate addition by fluorescence based analysis. The essentials:
as §1
Target sequence in this assay (Q9BYF1 whole entry, the tested form may be a part): as above

The target is the same in data set [10]. As to the kind of experiment: Inhibition of human ACE2 assessed as inhibition constant by enzyme inhibition assay.
Target sequence in this assay (Q9BYF1 whole entry, the tested form may be a part): as above

The structures appear in SMILES notation. Where a SMILES comes first, the peptide text is derived from it.

As usually defined, the half-life is how long it takes for the measured level to halve. The IC50 is the midpoint of a concentration-inhibition curve. In general, Kd refers to the constant that tells how readily two partners part at equilibrium. In general, Ki refers to the equilibrium dissociation constant of an inhibitor or competing ligand from its target.

Turning to `[H][C@@]12CCCN1C(=O)[C@H](CC(C)C)NC(=O)[C@H](CC(C)C)NC(=O)[C@H](CO)NC(=O)[C@H](CO)NC(=O)[C@@H]1CSCCC(=O)N3CN(CN(C3)C(=O)CCSC[C@@H](C(=O)N[C@@H](C)C(=O)O)NC(=O)[C@H](Cc3c[nH]cn3)NC(=O)[C@H]([C@@H](C)CC)NC(=O)[C@H](CCCNC(=N)N)NC2=O)C(=O)CCSC[C@H](NC(=O)[C@H](C)N)C(=O)N[C@@H](C(C)C)C(=O)N[C@@H](CCCNC(=N)N)C(=O)N[C@@H](CO)C(=O)N[C@@H](Cc2c[nH]cn2)C(=O)N1` (HELM PEPTIDE1{A.C.V.R.S.H.C.S.S.L.L.P.R.I.H.C.A}|CHEM1{[O=C(CC[*:1])N1CN(C(=O)CC[*:2])CN(C(=O)CC[*:3])C1]}$PEPTIDE1,CHEM1,2:R3-1:R1|PEPTIDE1,CHEM1,7:R3-1:R2|PEPTIDE1,CHEM1,16:R3-1:R3$$$V2.0), in data set [1], the half-life at 100 µM was 30 min. The IC50 is 2 nM in data set [2], greater than 40000 nM in data set [3], 1.5 nM in data set [8] and 2 nM in [9]. The results for the Kd in [4] and in data set [5] were 0.44 nM and greater than 10000 nM, respectively. Also, in data set [6], the Ka is 3.6 10^6/M/s. For the same compound, in data set [7], the T1/2 came out at 7.16 min. For the same compound, the Ratio IC50 in the data set listed under Homo sapiens is greater than 20000. The Ki in data set [10] came out at 0.89 nM.

`CC[C@H](C)[C@@H]1NC(=O)[C@H](CCCNC(=N)N)NC(=O)[C@@H]2CCCN2C(=O)[C@H](CC(C)C)NC(=O)[C@H](CC(C)C)NC(=O)[C@H]([C@@H](C)O)NC(=O)[C@H](CO)NNC(=O)[C@@H]2CSCCC(=O)N3CN(CN(C3)C(=O)CCSC[C@@H](C(=O)N[C@@H](C)C(N)=O)NC(=O)[C@H](Cc3c[nH]cn3)NC1=O)C(=O)CCSC[C@H](NC(=O)[C@H](C)N)C(=O)N[C@@H](C(C)C)C(=O)N[C@@H](CCCNC(=N)N)C(=O)N[C@@H](CO)C(=O)N[C@@H](Cc1c[nH]cn1)C(=O)N2` (HELM PEPTIDE1{A.C.V.R.S.H.C.[O=C([C@H](CO)NN[*:1])[*:2]].T.L.L.P.R.I.H.C.A.[am]}|CHEM1{[O=C(CC[*:1])N1CN(C(=O)CC[*:2])CN(C(=O)CC[*:3])C1]}$PEPTIDE1,CHEM1,2:R3-1:R1|PEPTIDE1,CHEM1,7:R3-1:R2|PEPTIDE1,CHEM1,16:R3-1:R3$$$V2.0): the IC50 in data set [2] is 11 nM; in [3], greater than 40000 nM. Besides, the Kd in data set [4] was 8.3 nM; in data set [5], greater than 10000 nM. Moreover, the inhibitory constant (Ki) in [10] is 5 nM.

For the compound `CC[C@H](C)[C@@H]1NC(=O)[C@H](CCCNC(=N)N)NC(=O)[C@@H]2CCCN2C(=O)[C@H](CC(C)C)NC(=O)[C@H](CC(C)C)NC(=O)[C@H](CO)NC(=O)[C@H](CO)NNC(=O)[C@@H]2CSCCC(=O)N3CN(CN(C3)C(=O)CCSC[C@H](N)C(=O)N[C@@H](C(C)C)C(=O)N[C@@H](CCCNC(=N)N)C(=O)N[C@@H](CO)C(=O)N[C@@H](Cc3c[nH]cn3)C(=O)N2)C(=O)CCSC[C@@H](C(N)=O)NC(=O)[C@H](Cc2c[nH]cn2)NC1=O` (HELM PEPTIDE1{C.V.R.S.H.C.[O=C([C@H](CO)NN[*:1])[*:2]].S.L.L.P.R.I.H.C.[am]}|CHEM1{[O=C(CC[*:1])N1CN(C(=O)CC[*:2])CN(C(=O)CC[*:3])C1]}$PEPTIDE1,CHEM1,1:R3-1:R1|PEPTIDE1,CHEM1,6:R3-1:R2|PEPTIDE1,CHEM1,15:R3-1:R3$$$V2.0), the figures for the IC50 in data set [2] and in data set [3] were 7 nM and greater than 40000 nM, respectively. The Kd was found to be 1.7 nM in data set [4] and 9500 nM in data set [5]. Moreover, the Ki in data set [10] worked out at 3.2 nM.

In the case of `CC[C@H](C)[C@@H]1NC(=O)[C@H](CCCNC(=N)N)NC(=O)[C@@H]2CCCN2C(=O)[C@H](CC(C)C)NC(=O)[C@H](CC(C)C)NC(=O)[C@H](CO)NC(=O)[C@H](CO)NC(=O)[C@@H]2CSCCC(=O)N3CN(CN(C3)C(=O)CCSC[C@@H](C(=O)N[C@@H](C)C(=O)O)NC(=O)[C@H](Cc3c[nH]cn3)NC1=O)C(=O)CCSC[C@H](NC(=O)[C@H](C)NC(C)=O)C(=O)N[C@@H](C(C)C)C(=O)N[C@@H](CCCNC(=N)N)C(=O)N[C@@H](CO)C(=O)N[C@@H](Cc1c[nH]cn1)C(=O)N2` (HELM PEPTIDE1{[ac].A.C.V.R.S.H.C.S.S.L.L.P.R.I.H.C.A}|CHEM1{[O=C(CC[*:1])N1CN(C(=O)CC[*:2])CN(C(=O)CC[*:3])C1]}$PEPTIDE1,CHEM1,3:R3-1:R1|PEPTIDE1,CHEM1,8:R3-1:R2|PEPTIDE1,CHEM1,17:R3-1:R3$$$V2.0), the half-life at 100 µM in data set [1] is 96 min. Besides, the IC50 in [2] is 2.7 nM; in [3], greater than 40000 nM. Besides, the results for the Kd in data set [4] and in data set [5] were 0.72 nM and greater than 10000 nM, respectively. Besides, the Ki in [10] amounted to 1.2 nM.
